# Experimental data of several laboratories.
# Protocols differ between the studies behind these lines.
# Target: Serine/threonine-protein kinase RIO2 (RIOK2, Homo sapiens, UniProt Q9BVS4)
SMILES,assay,conditions,remaining binding [%]
CS(=O)(=O)N1CCCC(NC(=O)[C@H](CCC2CCCCC2)NC(=O)c2ccc(CNc3ncnc4c3nnn4-c3ccccc3)cc2)C1 (some centres unmarked),"cell-free assay, competition with immobilised ligand",0.1 µM,99
c1cnn2ncc(-c3ccnc(N4CCC45COC5)n3)c2c1,binding,1 µM,61
c1cncc(-c2cccc(Nc3nccc(NC4CCCCC4)n3)c2)c1,"binding, competition with immobilised ligand",10 µM,37
C[C@@H]1CN(c2ccc3ncc(-c4ccc5[nH]nc(C6CC6)c5c4)n3n2)C[C@H](C)O1,"binding, competition with immobilised ligand",50 nM,76
O=C(Nc1c[nH]nc1C(=O)NC1CCNCC1)c1cc(F)cc(F)c1,"binding, competition with immobilised ligand",1 µM,100
NS(=O)(=O)c1cc(NC(=O)Cc2ccccc2)ccc1Oc1cccc(Cl)c1,"cell-free assay, competition with immobilised ligand",1 µM,100
C=CC(=O)N1CCC(C(=O)NCC(=O)N2CCN(c3nc(-c4cnc(N)nc4C(F)F)nc(N4CCOCC4)n3)CC2)CC1,"binding, competition with immobilised ligand",1 µM,83
O=C(c1ccc(Nc2ncc(Cl)c(-c3cc4ccccc4s3)n2)cc1)N1CCC(N2CCCC2)CC1,"binding, competition with immobilised ligand",1 µM,40
O=c1nc(-c2ccccn2)sc2ccccc12,"binding, competition with immobilised ligand",1 µM,94
CNC(=O)[C@@H]1CC[C@@H](n2c(-c3ccc4cnccc4c3)nc3ccc(C(=O)NCc4cccc(C(N)=O)c4)cc32)C1,"binding, competition with immobilised ligand",1 µM,97
C[C@@H](c1ccc(-n2cnc3c(N)ncnc32)cc1)N1CCc2nn(C)c(Cc3ccccc3)c2C1=O,"binding, competition with immobilised ligand",0.1 µM,97
Cc1nc(N2CC[C@@H](O)C2)ncc1-c1cc(C(F)(F)F)cc2[nH]ncc12,"binding, competition with immobilised ligand",1 µM,100
C[C@H]1CCN(c2nccc(-c3cnn4ncccc34)n2)C1,binding,1 µM,90
O=C(NCCCN1CCOCC1)c1ccc(Nc2ncc(Cl)c(-c3ccc(Cl)s3)n2)cc1,"binding, competition with immobilised ligand",1 µM,59
COc1cnc(Nc2cccc(S(N)(=O)=O)c2)nc1N1CCN(c2ccccc2)C(=O)C1,"binding, competition with immobilised ligand",1 µM,100
CN(CCCC(F)(F)F)c1nccc(-c2cnn3ncccc23)n1,binding,1 µM,100
CC(=O)N1CCC(c2ccc(C(=O)NC3=NCCN3)cc2C(F)(F)F)CC1,"cell-free assay, competition with immobilised ligand",1 µM,93
F[C@@H]1CCN(c2nccc(-c3cnn4ncccc34)n2)C1,binding,1 µM,64
CCOC(=O)c1cc2cc(-c3cc(C(=O)NCc4ccc(C(=O)O)cc4)nn3C)ccc2[nH]1,"cell-free assay, competition with immobilised ligand",0.1 µM,100
CN(C)c1nccc(-c2cnn3ncccc23)n1,binding,1 µM,84
CCS(=O)(=O)c1cc2cc(C[C@](O)(CC(C)(C)c3ccc(F)cc3C(N)=O)C(F)(F)F)[nH]c2cn1,"cell-free assay, competition with immobilised ligand",1 µM,100
Cc1cnn2ncc(-c3ccnc(N(C)C)n3)c2c1,binding,1 µM,92
O=C(NCCCN1CCOCC1)c1ccc(Nc2nccc(-c3cc4ccccc4s3)n2)cc1,"binding, competition with immobilised ligand",1 µM,47
